4 compounds from article PMC3835248 (Journal of the American Heart Association: Cardiovascular …, 2013) can be followed below.

Entries after “also recorded” stand apart in the source; their conditions may differ.

The test system of one test is IκBα. Briefly: Half-life of endogenous IκBα in Jurkat T cells. It is filed as cell-based, human. The note with it: 1 μmol/L 30 minutes before cycloheximide, PMA/Iono-stimulated Jurkat. Put shortly: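 Jurkat T cells given cycloheximide 10 μg/mL. 30 min later, left unstimulated or given PMA 5 nmol/L plus ionomycin 2 μmol/L. Parallel samples had epoxomicin 1 μmol/L 30 min before cycloheximide. Cells sampled at […]; two-step hypotonic NP-40/0.45 mol/L NaCl lysates. Infrared quantitative immunoblot; signal normalised to β-actin, expressed as % of t0; mean±SD of ≥3 experiments.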

The next test concerns importins α. Briefly: Competition of biotinylated peptides with native auto-inhibitory regions. It is filed as binding, human. The note with it: biotinylated peptide, Jurkat lysate, pull-down. A digest of the protocol:
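Biotinylated peptides of importin α1, α3, α4, α5 and α7 auto-inhibitory regions, with biotinylated NLS and mutant NLS peptides, each added separately to whole-cell lysate of Jurkat T cells. Per pull-down protocol: 10 nmols peptide, lysate 1.5 mg/mL total protein, overnight. Complexes captured on streptavidin beads; importins detected by immunoblot.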

A further test deals with GST-tagged Imp α5 ΔIBB (Homo sapiens, UniProt P52294). The test is described as follows: Bio-Layer Interferometry. It is filed as binding. Put shortly:
(§1)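 Human importin α1 or α5 lacking the importin-β-binding domain (aa 1-100), GST-tagged, expressed in E. coli BL21(DE3)-RIL as inclusion bodies. Refolded, GST-affinity purified and dialysed into pH 7.0 "intracellular" buffer. Biotinylated peptide (5 nmol/L) loaded on streptavidin biosensors, 10 min, 37°C. Protein at 50–200 nmol/L, 30°C, with GST alone as control. Association 15 min, dissociation 15 min; curves fitted 1:1 or 2:1; 3 independent experiments.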
(In general: Biolayer interferometry detects binding as a change in optical thickness at a sensor tip.)

The next test deals with GST-tagged Imp α1 ΔIBB. Briefly: Bio-Layer Interferometry. It is filed as binding, human. A digest of the protocol:
as §1

Test [1] relates to Imp α5. The test is described as follows: Importin binding. The arrangement: species or system human. Put shortly:
(§2)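 Biotinylated peptides (N-terminal biotin, 5-Gly spacer), 10 nmols, incubated overnight with whole-cell lysates of unstimulated Jurkat, HeLa S3 or EA.hy926 cells (Jurkat at 1.5 mg/mL total protein). Captured on streptavidin beads; immunoblotted for importins α1, α3, α4, α5, α7, β1, with GAPDH as nonspecific control. Binding strength judged from pulled-down versus lysate amount, alongside GAPDH-normalised importin abundance per cell type.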

Test [2] deals with Imp α1. Briefly: Importin binding. More on the design: species or system human. A digest of the protocol:
as §2

Test [3] concerns Imp α4. The test is described as follows: Competition binding assay, Imp α4. More on the design: species or system human. The note with it: free N50 0-300 μmol/L, Jurkat lysate 1.5 mg/mL. Put shortly: (§3)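 Unlabelled N50 (0, 10, 30, 100, 300 μmol/L) incubated overnight at 4°C with unstimulated Jurkat lysate at 1.5, 0.3 or 0.05 mg/mL total protein. Unbound importins then pulled down with biotinylated N50 on streptavidin beads and quantified by immunoblot. Bead-bound signal without competitor set to 100%; percentage remaining per concentration, mean±SD of 3 independent experiments.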

For the next test, the system named is Imp α7. The test is described as follows: Importin binding. More on the design: species or system human. The note with it: biotinylated peptide, whole cell lysates, SA-bead pull-down, immunoblot. Put shortly: as §2
(Immunoblotting shows a protein as a band on a membrane.)

The next test concerns Imp α3. Briefly: Importin binding. The arrangement: species or system human. The note with it: HeLa S3 lysate compared to other cell types. A digest of the protocol:
as §2

Test [4] relates to Imp α1. Briefly: Competition binding assay, Imp α1. More on the design: species or system human. The note with it: free N50 0-300 μmol/L, Jurkat lysate 1.5 mg/mL. A digest of the protocol:
as §3

Test [5] concerns Imp α4. Briefly: Importin binding. The note with it: Jurkat T cell lysate compared to HeLa S3 and EA.hy926. More on the design: species or system human. Put shortly: as §2
In test [6] the test system is Imp α5. Briefly: Competition binding assay, Imp α5. The arrangement: species or system human. The note with it: free N50 0-300 μmol/L, Jurkat lysate. Put shortly: as §3

Chain of GST-tagged Imp α5 ΔIBB (P52294 101-538 limits assumed, stated change not applied): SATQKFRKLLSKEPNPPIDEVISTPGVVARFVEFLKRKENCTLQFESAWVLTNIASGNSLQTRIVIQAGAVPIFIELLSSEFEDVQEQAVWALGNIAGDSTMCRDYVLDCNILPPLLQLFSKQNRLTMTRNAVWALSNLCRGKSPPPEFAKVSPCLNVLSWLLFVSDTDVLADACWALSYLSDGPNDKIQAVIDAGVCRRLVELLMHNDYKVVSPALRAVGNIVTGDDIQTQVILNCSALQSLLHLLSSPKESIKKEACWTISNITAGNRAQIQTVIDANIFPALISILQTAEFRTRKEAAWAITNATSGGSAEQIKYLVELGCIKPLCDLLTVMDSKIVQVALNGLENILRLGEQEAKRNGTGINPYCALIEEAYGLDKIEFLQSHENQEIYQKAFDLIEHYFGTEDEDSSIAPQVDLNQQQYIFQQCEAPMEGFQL

As for `CC[C@H](C)[C@H](NC(=O)[C@H]([C@@H](C)CC)N(C)C(C)=O)C(=O)N[C@H](C(=O)N[C@@H](CC(C)C)C(=O)[C@@]1(C)CO1)[C@@H](C)O` [epoxomicin], the “effect on turnover of IκBα” value with IκBα is “drastically slowed turnover”.

In the case of IQLRKQKREQQLFKRRNVELI [AR7], in the test with importins α, the “competition with native ARs of importins α” value is recorded as “successfully competed with native ARs of all importins α, including its own”.

On to VQRDEQKLMP [N50M], for which, on GST-tagged Imp α5 ΔIBB (biotinylated peptide immobilized, Imp α5 ΔIBB 200 nmol/L), the “BLI response with Imp α5” value is reported as “at the background level”. In the test with GST-tagged Imp α1 ΔIBB (biotinylated peptide immobilized, Imp α1 ΔIBB 200 nmol/L), the “BLI response with Imp α1” value is recorded as “at the background level”.

Consider VQRKRQKLMP [N50], for which the “relative strength of interaction with Imp α5” value in the test on Imp α5 [1] (all 3 cell types (Jurkat, HeLa S3, EA.hy926)) was “similarly strong in all 3 cell types”. The “relative amount of Imp α5 bound to biotinylated N50” value with Imp α5 [1] (compared with any of the other detected proteins) was “strikingly higher than any of the other detected proteins”. Also, the “relative strength of interaction with Imp α1” value in the test on Imp α1 [2] (EA.hy926 lysate compared to Jurkat T cells) and in the test with Imp α1 [2] (HeLa S3 lysate compared to Jurkat T cells) was “weaker” each time. Also, the “inhibition of Imp α4 binding to immobilized N50, in words” value in the test with Imp α4 [3] was “slightly inhibited; also recorded: do not substantially inhibit binding”. In the test with importins α, the “competition with native ARs of importins α” value was “successfully competes”. The “interaction with Imp α7” value in the test with Imp α7 is “inability to detect any interactions; also recorded: inaccessible to this peptide”. For the same compound, in the test with Imp α3, the “relative strength of interaction with Imp α3” value is on record as “stronger”. The “inhibition of Imp α1 binding to immobilized N50, in words” value in the test with Imp α1 [4] is listed as “slightly inhibited; also recorded: do not substantially inhibit binding”. The “relative strength of interaction with Imp α4” value in the test on Imp α4 [5] is given as “stronger”. For the same compound, the “inhibition of Imp α5 binding to immobilized N50, in words” value in the test with Imp α5 [6] is recorded as “tightly controlled by unlabeled peptide in all lysate total protein concentrations; also recorded: concentration dependent”. Further, the “binding to Imp α5, in words” value at GST-tagged Imp α5 ΔIBB (BLI) is “specific, high‐affinity binding; also recorded: preferential and specific binding”. Besides, at GST-tagged Imp α5 ΔIBB (BLI, normalized by subtracting GST), the “maximum response with Imp α5 relative to maximum response with Imp α1” value is on record as “more than 20 fold”. Also, the “binding to Imp α1, in words” value in the test on GST-tagged Imp α1 ΔIBB (BLI) is “not Imp α1; also recorded: nonspecific; also recorded: low affinity”.
